Most compounds without a hit are left out; they make up all but 0.79% or so of the library.
bIAP activator: intestinal alkaline phosphatase (bovine) activation; purified bovine IAP, CDP-star luminescence, 30 min; stronger effect = higher value; fold of DMSO-control signal, blank-subtracted; activation factor at 20 µM; 200,000 compounds, 0.17% hits; AID 1016;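 active = activation factor of 2 or more at 20 µM, a signal rise over negative controls twice the positive control's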
hIAP block: human IAP inhibition; inhibition, % at 10 µM; purified IAP, CDP-Star luminescence, 30 min; AID 2544; 330,000 compounds, 0.12% hits; P09923;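 active = inhibition reaching a set limit with compound at 10 µM in the primary screen, cut at about 35% in these data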;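 note: plate controls were DMSO wells with enzyme for no effect and no-enzyme buffer wells for full effect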
Target sequence (P09923 whole entry, looked up): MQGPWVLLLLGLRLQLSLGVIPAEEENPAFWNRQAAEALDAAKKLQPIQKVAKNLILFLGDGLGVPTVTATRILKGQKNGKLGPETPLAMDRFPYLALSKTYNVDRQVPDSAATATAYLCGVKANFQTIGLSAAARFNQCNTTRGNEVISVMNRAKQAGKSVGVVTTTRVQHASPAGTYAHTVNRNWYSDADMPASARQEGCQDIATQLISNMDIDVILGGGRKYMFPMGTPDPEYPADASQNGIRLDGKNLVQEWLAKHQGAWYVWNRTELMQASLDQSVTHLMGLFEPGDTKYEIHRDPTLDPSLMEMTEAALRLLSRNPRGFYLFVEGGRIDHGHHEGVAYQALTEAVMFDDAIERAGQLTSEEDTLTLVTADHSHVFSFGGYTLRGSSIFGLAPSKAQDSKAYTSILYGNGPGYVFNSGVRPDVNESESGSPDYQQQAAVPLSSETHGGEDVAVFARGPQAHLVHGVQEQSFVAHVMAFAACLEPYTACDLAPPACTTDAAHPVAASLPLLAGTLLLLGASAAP
hIAP activ: increases human intestinal alkaline phosphatase activity; P09923; purified human IAP, CDP-Star luminescence, 30 min; stronger effect = higher value; 1 = vehicle-only enzyme, 0 = enzyme-free background; activation factor at 10 µM; 330,000 compounds, 0.16% hits; AID 2524;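 active = activation factor of the enzyme at least 2-fold when tested at 20 µM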
mIAP activ: mouse IAP activation; muIAP, CDP-Star luminescence, 30 min; stronger effect = higher value; 1 = vehicle-only enzyme signal, 0 = enzyme-free wells; activation factor at 10 µM; 330,000 compounds, 0.24% hits;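 active = activation factor of at least 2 at 20 µM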
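System: mouse IAP enzyme. Reagent: CDP-Star chemiluminescent phosphatase substrate. Benchmarks: DMSO wells, no-enzyme wells. Times: 30 min enzyme-substrate-compound incubation at room temperature. Detection: luminescence from enzymatic CDP-Star hydrolysis. Doses: test compounds delivered from DMSO solution.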
mIAP inh: blocks mouse intestinal alkaline phosphatase. inhibition, % at 10 µM. 330,000 compounds, 0.2% hits. purified mouse IAP, CDP-Star luminescence, 30 min. AID 2806;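 active = inhibition of at least 40% at 10 µM in the primary screen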;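 note: plate controls were DMSO with enzyme for no effect and no enzyme wells for full effect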
bIAP inhibitor: blocks bovine intestinal alkaline phosphatase activity | inhibition, % at 20 µM | 190,000 tested, under 10 active | purified bovine IAP, CDP-star luminescence, 30 min;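 active = over 50% inhibition of intestinal alkaline phosphatase at 20 µM in the single-dose screen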
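test system = bovine IAP enzyme | medium = DEA buffer 100 mM, pH 9.8, with MgCl2 1.0 mM, ZnCl2 0.02 mM | detection = luminescence | dosing = single compound dose of 20 µM, 2% DMSO final | incubation = 30 min reaction at room temperature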
The depositor's hits bear a star; · = no result shown.

SMILES	bIAP activator	hIAP block	hIAP activ	mIAP activ	mIAP inh	bIAP inhibitor
CCC(CC)NC(=O)c1ccc2nc[nH]c2c1	0.9	-14.8	1.15	0.871	12.9	11.3
CC(=O)Nc1ccc(C(=S)NCCCO)cc1	1.2	-12.2	1.12	1	-0.1	-16.5
Cc1ccc(O)c(-c2cc(C(=O)NCc3ccncc3)[nH]n2)c1	2.1*	-0.4	1	0.984	1.6	-106.5
Cc1ccc(CNC(=O)c2ccc(Cn3cc(-c4ccc(C)cc4)nc3-c3ccncc3)cc2)cc1	·	4.1	0.959	1.01	-1.4	·
COc1ccc(N2CCN(C(=O)CCC(=O)NNc3nc4ccccc4c4nc(C)nn34)CC2)cc1	·	-99.3	1.99	0.99	1.0	·
CCOC(=O)c1cc(-c2ccccc2)n(CC(=O)Nc2ccc(OCC)cc2)c1C	0.8	2.2	0.978	1.34	-33.8	16.6
FC(F)(F)c1cccc(NC(=S)NCc2ccccc2)c1	0.6	-22.6	1.23	2.2*	-120.4	36.9
Cc1ccc(NC(=O)C(Cc2ccccc2)NC(=O)OCc2ccccc2)cc1C (stereo unspecified)	1	-7.0	1.07	2.11*	-110.7	-3.2
CCCn1c(N)c(C(c2ccc(OC)cc2)N2CCN(c3ccccc3)CC2)c(=O)[nH]c1=O (stereo unspecified)	2.6*	-25.3	1.25	1.38	-38.0	-156.4
Fc1ccc(CNC(=S)Nc2cccc(C(F)(F)F)c2)cc1	1	-18.1	1.18	2.62*	-162.1	2.5
COc1cccc(C(O)c2nc3ccccc3n2C(C)C)c1 (stereo unspecified)	2.1*	-14.5	1.15	0.97	3.0	-105.4
O=C(COc1ccc([N+](=O)[O-])cc1)NNC(=O)Nc1ccccc1F	·	-39.4	1.39	0.557	44.3*	·
Cc1ccc(CNC(=O)Nc2ccc3c(c2)N(C)C(=O)CS3)cc1	0.8	8.6	0.914	2.07*	-107.2	16.9
CC(=O)C1C(c2ccc(Cl)cc2)c2c(noc2C)CC1(C)O (stereo unspecified)	·	3.0	0.97	0.95	5.0	·
Cc1onc(-c2ccccc2)c1CNC(=O)Nc1ccc(F)cc1F	·	-19.1	1.19	1.44	-44.1	·
Cc1ccc(CCNC(=O)CC(C)CC2=NS(=O)(=O)c3ccccc3N2)cc1 (stereo unspecified)	·	8.2	0.918	0.961	3.9	·
CC(=O)Nc1ccc(S(=O)(=O)NCC(=O)NNC(=O)COc2ccccc2Cl)cc1	·	-50.1	1.5	0.772	22.8	·
Cc1sc2ncn(CC(=O)N3CCN(c4ccccn4)CC3)c(=O)c2c1S(=O)(=O)N1CCCCC1	·	4.6	0.954	1.08	-8.0	·
COC(=O)c1ccc(NC(=S)NCCc2ccccc2C)cc1	0.9	4.6	0.954	2*	-100.4	5.3
CC1Cc2cc(S(=O)(=O)N3CCCC(C(=O)N4CCCCC4)C3)ccc2N1C(=O)C1CC1 (stereo unspecified)	·	28.4	0.716	0.981	1.9	·
O=C(NC1CCSc2ccccc21)c1cccc(OC(F)F)c1 (stereo unspecified)	·	-9.7	1.1	0.966	3.4	·
CCOC(=O)c1sc(NC(=O)CSc2nc(C)cc(-c3ccccc3)n2)c(C#N)c1C	0.9	-0.2	1	0.824	17.6	14.6
CCCCCCOc1ccc(C(=O)NCCCn2ccnc2)cc1	2*	-36.8	1.37	1.17	-16.9	-100.9
COc1ccc(NC(=O)c2ccc(S(=O)(=O)N3CC(C)OC(C)C3)cc2)cc1 (stereo unspecified)	·	-13.5	1.14	0.933	6.7	·
CSCc1nc2sc(C(=O)Nc3nc(C)cs3)c(C)c2c(=O)[nH]1	1.1	7.7	0.923	0.585	41.5*	-11.6
SMILES	bIAP activator	hIAP block	hIAP activ	mIAP activ	mIAP inh	bIAP inhibitor
O=C(C1CCCO1)N1CCN(C(=S)Nc2ccc(Cl)cc2)CC1 (stereo unspecified)	2.4*	6.6	0.934	0.962	3.8	-142.1
COc1cc(NC(=O)C(Cc2ccccc2)n2cccc2)cc(OC)c1 (stereo unspecified)	·	-19.4	1.19	2.09*	-109.3	·
Cn1c(SCC(=O)c2ccc(O)cc2O)nnc1-c1ccccc1	·	3.5	0.965	0.976	2.4	·
Cc1ccc(/C=c2\sc3nc(-c4ccccc4Br)nn3c2=O)o1	1	20.4	0.796	0.509	49.1*	3.0
Cc1ccc(OCCCN2CCOCC2)cc1	·	-11.6	1.12	1.05	-5.0	·
Cc1ccccc1NC(=S)NCCSc1ccc(Cl)cc1	0.4	-12.8	1.13	1.97	-96.7	·
C[C@@H](C(=O)Nc1ccc2ccccc2c1)[C@@H]1C[C@@]1(C)[C@@H](NC(=O)OCc1ccccc1)c1ccccc1	·	-2.8	1.03	2.04*	-104.0	·
Cc1ccc(NC(=O)CN2c3cccc4cccc(c34)S2(=O)=O)cc1	·	-8.1	1.08	0.986	1.4	·
S=C(Nc1ccc(Cl)c(Cl)c1)NC1CCCCC1	0.9	0.5	0.995	3.2*	-220.1	11.3
CC(=O)NC(CC(=O)NNC(=O)c1cccs1)c1ccccc1 (stereo unspecified)	·	5.8	0.942	0.958	4.2	·
O=C(NC1CC2CCC(C1)N2C(=O)NC1CCCCC1)NC12CC3CC(CC(C3)C1)C2 (stereo unspecified)	1.9	-1.3	1.01	1.07	-7.2	-87.1
O=S(=O)(O)c1cc(O)ccc1O	·	-23.1	1.23	0.744	25.6	·
CCCn1c(C(O)c2ccc3c(c2)OCO3)nc2ccccc21 (stereo unspecified)	5.8*	-8.8	1.09	0.972	2.8	-478.0
COCCNC(=O)C(c1ccc(C)cc1)N(C(=O)CCC(=O)Nc1ccccn1)c1ccccc1C (stereo unspecified)	·	-25.7	1.26	1.04	-3.6	·
CCOc1cc(/C=C2/C(=O)NN(c3cccc(Cl)c3)C2=O)ccc1O	·	32.9	0.671	0.835	16.5	·
CC(O)CNc1nc2ccccc2n1-c1ncnc2sc3c(c12)CCC3 (stereo unspecified)	2.1*	-8.2	1.08	1.44	-43.9	-105.4
COc1ccc(S(=O)(=O)N2CCCC(C(=O)Nc3cccc(C(C)=O)c3)C2)cc1 (stereo unspecified)	2.5*	-14.1	1.14	0.995	0.5	-148.5
COc1ccc(N=C2SC(C(=O)O)CC(=O)N2Cc2ccc(OC)c(OC)c2)cc1 (stereo unspecified)	1	7.9	0.921	1	-0.3	1.1
COC(=O)c1ccc(OC(=O)CCN2c3ccccc3Sc3ccccc32)cc1	5.1*	7.0	0.93	0.997	0.3	-413.6
Cc1ccccc1CSCC(=O)NCc1ccco1	2.2*	6.1	0.939	1.01	-0.6	-124.0
CC1CC(C)(C)NCCNC(C)CC(C)(C)NCCN1 (stereo unspecified)	2.8*	-4.5	1.04	1.18	-18.3	-176.9
CCCc1c(NC(=O)Nc2ccc(F)cc2)cnn1-c1ccccc1	·	5.2	0.948	2.3*	-130.0	·
CCOCCCNCc1ccc(OCc2ccccc2C)c(OC)c1	1.1	0.0	1	0.994	0.6	-9.1
CC(=O)N1c2ccc(S(=O)(=O)N(C)CC(=O)Nc3ccccc3C)cc2CC1C (stereo unspecified)	·	-22.5	1.23	1.04	-4.1	·
Cc1ccc(C)c(CN2CCC(CNC(=O)Nc3ccc(Br)cc3F)CC2)c1	·	-40.2	1.4	3.21*	-220.7	·

High-throughput results deposited in PubChem BioAssay by Sanford-Burnham Center for Chemical Genomics.
